One series deals with Tubulin (Sus scrofa) (UniProt P02554+P02550). Put plainly: Inhibition of purified porcine brain tubulin polymerization at 20 uM after 100 mins by fluorescence assay. The method in brief: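 Porcine brain tubulin 2.0 mg/mL in General Tubulin Buffer with Tubulin Glycerol Buffer, GTP and DAPI. Added to compound prewarmed at 37 °C (final 2.0% DMSO, which is also the vehicle control). DAPI fluorescence (ex 340, em 460 nm) read kinetically over 100 min. Four independent experiments.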
Sequence of Tubulin (Sus scrofa) (P02550 whole entry, looked up): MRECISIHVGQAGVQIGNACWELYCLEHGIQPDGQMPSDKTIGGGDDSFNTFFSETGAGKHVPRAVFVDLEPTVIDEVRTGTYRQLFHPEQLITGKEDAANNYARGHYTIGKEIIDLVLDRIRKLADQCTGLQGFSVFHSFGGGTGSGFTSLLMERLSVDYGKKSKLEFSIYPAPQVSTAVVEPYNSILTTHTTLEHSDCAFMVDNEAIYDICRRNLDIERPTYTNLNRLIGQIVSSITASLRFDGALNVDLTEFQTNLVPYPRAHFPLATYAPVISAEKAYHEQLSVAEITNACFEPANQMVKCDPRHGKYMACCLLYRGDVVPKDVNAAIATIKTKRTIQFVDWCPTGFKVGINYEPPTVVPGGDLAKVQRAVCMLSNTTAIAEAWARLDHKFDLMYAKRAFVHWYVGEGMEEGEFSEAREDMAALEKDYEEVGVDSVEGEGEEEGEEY
Sequence of Tubulin (Sus scrofa) (P02554 whole entry, looked up): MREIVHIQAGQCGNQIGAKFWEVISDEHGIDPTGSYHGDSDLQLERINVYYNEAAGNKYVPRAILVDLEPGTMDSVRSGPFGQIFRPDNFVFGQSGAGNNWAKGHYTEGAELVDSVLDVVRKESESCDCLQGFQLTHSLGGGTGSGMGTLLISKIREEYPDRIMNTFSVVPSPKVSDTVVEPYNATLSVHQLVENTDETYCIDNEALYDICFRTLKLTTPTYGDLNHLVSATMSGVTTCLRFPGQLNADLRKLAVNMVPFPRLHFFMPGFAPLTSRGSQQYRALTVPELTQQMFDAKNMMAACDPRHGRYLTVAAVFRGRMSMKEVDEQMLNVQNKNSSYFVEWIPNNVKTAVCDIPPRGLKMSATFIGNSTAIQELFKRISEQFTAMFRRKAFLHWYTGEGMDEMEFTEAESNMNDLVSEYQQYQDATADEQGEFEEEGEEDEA

Another series deals with SW-620. Put plainly: Antiproliferative activity against human SW620 cells after 72 hrs by cell counting kit analysis. It counts as functional, cell-based. Conditions: SW-620, 72 h. The method in brief: (§1)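 Cells grown with compound for 72 h, then growth quantified by WST-1 Cell Counting Kit. Final concentrations 1, 10, 25, 50, 100 and 200 μM. All media had 10% FBS, 37 °C, 5% CO2. Read-out IC50.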
A general note: Formazan colour is commonly taken as a measure of viable cells.

The subject of series [1] is HCT-116. In words: Cell cycle arrest in human HCT116 cells assessed as increase of phosphorylated histone H3 at Ser10 level at 20 uM after 24 hrs using propidium iodide staining by flow cytometry (reference value: 1.4 %). It counts as functional. On the technique in general: A flow cytometer gives signals particle by particle.
For series [2], the system named is HCT-116. Put plainly: Antitumor activity against human HCT116 cells xenografted in nude mouse assessed as inhibition of tumor growth at 80 mg/kg, ip administered at days 0, 2, 4, 7, 9, 11, 14 and 16 measured on day 21 relative to control. It counts as functional. Conditions: route intraperitoneal. A general note: A xenograft is tissue or cells of one species grown in another, often human tumour cells in immunodeficient mice.

The test system of another series is MCF7. In words: Antiproliferative activity against human MCF7 cells after 72 hrs by cell counting kit analysis. Conditions: MCF7, 72 h. It counts as functional, cell-based. An outline of the steps:
as §1

In series [3] the test system is HCT-116. In words: Induction of apoptosis in human HCT116 cells at 20 uM after 24 hrs using FITC-TUNEL staining by flow cytometry. It counts as functional. An outline of the steps: (§2)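 HCT116 at 1.0×10^6 per 60 mm dish, treated 24 or 48 h (0.4% DMSO control). Floating plus adherent cells assayed with DeadEnd Fluorometric TUNEL System, and FITC-TUNEL-positive percentage read by flow cytometry. Five independent experiments.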

The test system of series [4] is HCT-116. Put plainly: Cell cycle arrest in human HCT116 cells assessed as increase of phosphorylated histone H3 at Ser10 level at 20 to 40 uM after 24 hrs by Western blotting. It counts as functional, cell-based. An outline of the steps: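 HCT116 (1.0×10^6/dish) serum-starved 24 h, then treated 24 h in serum-free medium (0.4% DMSO control). Lysed 1 h at 0 °C in modified lysis buffer (pH 8.0, 1% NP-40). 7.5 µg protein run on SDS-PAGE and PVDF blot, probed for phospho-histone H3 Ser10 and total H3, ECL detection. Five independent experiments.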

For another series, the system named is SK-BR-3. In words: Antiproliferative activity against human SK-BR-3 cells after 72 hrs by cell counting kit analysis. It counts as functional, cell-based. Conditions: SK-BR-3, 72 h. The method in brief: as §1
The subject of series [5] is HCT-116. In words: Cell cycle arrest in human HCT116 cells assessed as accumulation at G2/M phase at 20 uM after 24 hrs by FACS analysis (reference value: 10.9 %). It counts as functional.
For series [6], the system named is HCT-116. Put plainly: Cell cycle arrest in human HCT116 cells assessed as accumulation at sub-G1 phase at 20 uM after 24 hrs by FACS analysis (reference value: 6.2 %). The series is classed as functional.
Series [7] concerns HCT-116. In words: Antiproliferative activity against human HCT116 cells after 72 hrs by cell counting kit analysis. The series is classed as functional, cell-based. Conditions: HCT-116, 72 h. An outline of the steps: as §1
The test system of another series is Mus musculus. In words: Toxicity in human HCT116 cells xenografted nude mouse assessed change in body weight at 50 to 80 mg/kg, ip administered at days 0, 2, 4, 7, 9, 11, 14 and 16 measured on day 21. It counts as organism-based, HCT-116. Further details: dose 50-80 mg/kg, route intraperitoneal. To be noted: in vivo.
Series [8] deals with HCT-116. Put plainly: Induction of apoptosis in human HCT116 cells at 20 uM after 48 hrs using FITC-TUNEL staining by flow cytometry (reference value: 7.3 %). It counts as functional. An outline of the steps: as §2
A further series relates to MDA-MB-231. In words: Antiproliferative activity against human MDA-MB-231 cells after 72 hrs by cell counting kit analysis. The series is classed as functional, cell-based. Conditions: MDA-MB-231, 72 h. The method in brief:
as §1

Series [9] has as its system HCT-116. Put plainly: Cell cycle arrest in human HCT116 cells assessed as accumulation at S phase at 20 uM after 24 hrs by FACS analysis (reference value: 8.5 %). It counts as functional.
In series [10] the test system is HCT-116. In words: Cell cycle arrest in human HCT116 cells assessed as accumulation at G0/G1 phase at 20 uM after 24 hrs by FACS analysis (reference value: 76.5 %). It counts as functional.
Series [11] is described as follows: Antiproliferative activity against human CCD-1059SK cells at 200 uM after 72 hrs by cell counting kit analysis. It counts as cell-based. The method in brief:
as §1

The target in the next series is Tubulin (Homo sapiens) (UniProt P68371+Q9H4B7+P0DPH7+P68366+Q13509+Q71U36+P04350+Q3ZCM7+P07437+P68363+Q9BQE3+Q6PEY2+Q13885+Q9BVA1+Q9BUF5). In words: Inhibition of alpha-tubulin polymerization in human HT1080 cells assessed as disruption of microtubule structures at 10 uM after 4 hrs using Hoechst staining by fluorescence microscopic analysis. It counts as cell-based. To be noted: HT-1080.

The subject of a further series is SW480. Put plainly: Antiproliferative activity against human SW480 cells after 72 hrs by cell counting kit analysis. Conditions: SW480, 72 h. It counts as functional, cell-based. An outline of the steps: as §1

Calls of active or inactive are those of the source. No cut-off for these calls is given here.

For the compound `O=C(Nc1ccccc1)c1ccc(CO[N+](=O)[O-])cc1`, the inhibition result on Tubulin (Sus scrofa) and on Tubulin (Homo sapiens) was “Active” in each case. For the same compound, the IC50 (in general, the concentration that inhibits the measured activity by half) was 0.8 µM in the series with SW-620; more than 100 µM in the series on MCF7; 0.7 µM with SK-BR-3; 0.6 µM in the series with HCT-116 [7]; 0.8 µM in the series with MDA-MB-231; 0.8 µM in the series on SW480. Further, the Activity is 46.2% in the series on HCT-116 [1]; 4% with HCT-116 [3]; 51.8% in the series with HCT-116 [5]; 10.4% in the series on HCT-116 [6]; “Non-toxic” with Mus musculus; 24.2% in the series with HCT-116 [8]. Moreover, the Activity is reported as 7.4% in the series with HCT-116 [9], 30.4% with HCT-116 [10] and “Non-toxic” in [11]. The T/C (usually the result in the treated group divided by that in the control group, in per cent) in the series with HCT-116 [2] is 55%. The result in the series on HCT-116 [4] was Active.

Values taken from ChEMBL document CHEMBL1795243, “New microtubule polymerization inhibitors comprising a nitrooxymethylphenyl group” (Bioorg Med Chem, 2011).
